Screens (PubChem)
PMI act = phosphomannose isomerase (human) activation. purified human PMI, coupled resazurin fluorescence, 20 min; stronger effect = higher value; 1 = vehicle control, 0 substrate-free wells. activation factor at 20 µM. 0.005% of 190,000 active;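 active = activation factor of 2 or more at 20 µM, relative to plate controls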
Diaph act CS = activates diaphorase or chemically reduces, flagging diaphorase assay artifacts | activation factor at 20 µM | Diaphorase/resazurin coupled assay, resorufin fluorescence, 16 min; stronger effect = higher value; 1 = vehicle wells, 0 = NADH-free wells | AID 1229 | 0.005% of 190,000 active;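 active = diaphorase activity raised at least twofold by the compound at 20 µM; inactive = activation factor below 2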
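Material: purified diaphorase enzyme from Clostridium kluyveri; Also added: 0.114 mM NADH and 0.1 mM resazurin, final amounts; Doses: single compound dose of 20 µM, 1% DMSO final; Times: 16 min enzyme reaction, ambient temperature; Detection: resorufin fluorescence, excitation 544 nm, emission 590 nm; Measure: increased resorufin signal from activators or reducing compounds.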
PMI act satM6P = activators of human phosphomannose isomerase at near-saturating mannose 6-phosphate | P34949 | AID 1216 | coupled PMI enzyme assay, resazurin fluorescence, 20 min; stronger effect = higher value; 1 = untreated enzyme, 0 = substrate-free blank | 0.34% of 190,000 active | activation factor at 20 µM;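 active = activation factor of 2 or more at 20 µM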
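Test system: human PMI in coupled enzyme assay; Input: PMI at 15 ng/mL final; Medium: HEPES buffer, pH 7.4; Schedule: 20 min incubation at room temperature; Technique: resorufin fluorescence at Ex 544/Em 590 nm; Compound: 20 µM single dose; Probe or stimulus: Near-saturating mannose-6-phosphate, 1.0 mM.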
FLuc act counter = firefly luciferase counter-screen for stimulation assays; activation factor at 10 µM; P08659; ATPlite luciferase biochemical, luminescence, 10 min; 0 = ATP-free wells, 1 = DMSO control; 200,000 tested, under 10 active;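 active = luciferase activation factor, scaled between plate controls, of at least 2 with compound at 10 µM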
Target sequence (P08659 whole entry, looked up): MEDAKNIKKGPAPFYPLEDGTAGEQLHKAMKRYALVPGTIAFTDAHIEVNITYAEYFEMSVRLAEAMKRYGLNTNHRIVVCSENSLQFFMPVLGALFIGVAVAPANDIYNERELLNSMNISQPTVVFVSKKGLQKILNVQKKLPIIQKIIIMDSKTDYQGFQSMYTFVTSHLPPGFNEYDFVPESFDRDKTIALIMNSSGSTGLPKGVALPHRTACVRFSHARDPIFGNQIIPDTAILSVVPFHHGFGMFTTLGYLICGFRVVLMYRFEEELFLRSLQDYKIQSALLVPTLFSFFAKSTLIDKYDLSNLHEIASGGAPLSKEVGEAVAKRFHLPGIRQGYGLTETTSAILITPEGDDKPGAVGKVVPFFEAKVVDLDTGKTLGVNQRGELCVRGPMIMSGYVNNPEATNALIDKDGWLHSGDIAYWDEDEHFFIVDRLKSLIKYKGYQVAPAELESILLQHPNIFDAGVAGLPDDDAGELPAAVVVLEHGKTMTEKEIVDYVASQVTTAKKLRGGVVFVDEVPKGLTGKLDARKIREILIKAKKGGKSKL
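Assay system: Luciferase/luciferin detection reagent, cell-free biochemical luciferase assay / Also added: ATP substrate / Schedule: 10 min at ambient temperature / Measured by: luminescence measurement of luciferase light output / Benchmarks: low control with PBS replacing ATP, high control enzyme plus ATP without compound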
Diaph inh CS = diaphorase inhibition or chemical oxidation counter-screen | diaphorase resazurin-to-resorufin fluorescence, NADH, 16 min; bacterial (C. kluyveri) enzyme, not human | inhibition, % at 20 µM | 0.69% of 190,000 active;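 active = primary screen inhibition at 20 µM above a set limit, cut at about 50% in these data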;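 also: plate controls were DMSO with full reaction for no effect and wells lacking NADH for full effect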
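Assay system: diaphorase enzyme from Clostridium kluyveri; Input: enzyme working solution with 0.14 U/mL diaphorase; Timing: 16 min at room temperature; Technique: resorufin fluorescence, excitation 544 nm, emission 590 nm; Benchmarks: positive control minus NADH, DMSO neutral control.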
FLuc inhib CS = inhibits firefly luciferase, flagging false hits in luciferase inhibition screens. P08659. ATPLite firefly luciferase biochemical luminescence, 10 min. inhibition, % at 10 µM. 1.5% of 200,000 active. AID 1006;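 active = inhibition above about 50% when tested at 10 µM, limit read from the data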
An asterisk follows results filed as active; . = no result shown. Most compounds without a hit are left out; they make up all but 2.5% or so of the library.

SMILES | PMI act | Diaph act CS | PMI act satM6P | FLuc act counter | Diaph inh CS | FLuc inhib CS
Cc1cc(C2=NNC(=NC3CC3)SC2)c(C)n1-c1ccccc1F | 1.1 | 1 | 1 | 0 | -2.4 | 95.5*
COc1ccc(Cc2nnc(SCC(=O)N3CCCCC3)o2)cc1 | 0.9 | 1 | 1 | 1 | -0.4 | -2.5
CCn1c(C)c(C(C)=O)c(NCc2ccccc2)nc1=S | 0.9 | 0.5 | 0.9 | 1.1 | 52.0* | -12.5
Cc1ccc(C)c(NC(=S)Nc2cccc3cnccc23)c1 | 0.5 | 0.4 | 0.6 | 1.1 | 55.4* | -7.7
O=C(CN(Cc1ccco1)C(=O)c1ccccc1)Nc1ccc(Cl)c(Cl)c1 | 0.9 | 0.7 | 0.9 | 1.1 | 26.3 | -8.8
Cc1ccc(C=Nc2ccccc2C#N)s1 | 1 | 0.9 | 1 | 0.2 | 9.5 | 75.7*
CC(=O)c1ccc(-c2ccc(C(=O)NC3CCCCCC3)o2)cc1 | 1.1 | 1 | 1 | 1 | 1.6 | 1.6
COc1cccc(/C=N/Nc2nn3cnnc3c3ccccc23)c1 | 1 | 0.9 | 1 | 0.3 | 11.3 | 70.7*
CCN(CC)C(=O)c1c2c(nc3ccccc13)-c1ccccc1CC2 | 0.9 | 0.8 | 0.9 | 1 | 19.0 | -1.2
N/C(=N\OC(=O)c1ccccc1Cl)c1ccc(Cl)cc1 | 0.9 | 0.8 | 0.8 | 0.4 | 17.8 | 56.5*
COc1ccc(C(=O)Oc2c(CN3CCOCC3)cc(Cl)c3cccnc23)cc1 | 0.8 | 0.9 | 0.8 | 1.1 | 14.1 | -6.4
Nc1c(N2CCCC2)c2ccccc2oc1=O | 0.9 | 1 | 1 | 1 | 0.5 | 2.8
COc1ccc2nc(-c3ccco3)c(-c3ccco3)nc2c1 | 1.1 | 0.2 | 1.4 | 0.5 | 78.4* | 48.9
O=C(/C(C=Nc1ccc(F)cc1)=C(/O)c1ccco1)C(F)(F)F | 1.2 | 1 | 1.4 | 0.2 | -0.6 | 79.3*
O=c1c(O[C@@H]2O[C@H](CO)[C@@H](O)[C@H](O)[C@H]2O)c(-c2ccc(O)c(O)c2)oc2cc(O)cc(O)c12 | 0.4 | 0.2 | 0.6 | 1 | 76.8* | -0.6
Cc1ccc(C2=NN=C(NC(=O)C(F)(F)F)SC2)cc1 | 0.4 | 0.9 | 0.8 | 0.7 | 14.0 | 33.5
O=C(/C=C/Nc1ccccc1C(F)(F)F)c1ccco1 | . | . | . | 0.1 | . | 88.7*
COc1ccccc1CNC(=O)CSc1nnc2c(Cl)cc(C(F)(F)F)cn12 | 1 | 0.9 | 1 | 1 | 6.4 | -1.4
COc1ccc(OC)c(Nc2nc(=O)c3cccnc3s2)c1 | 0.3 | 0.3 | 0.6 | 0.9 | 65.3* | 9.9
COC(=O)C(Cc1ccccc1)NC(=O)c1ccc(C)cc1 (configuration not stated) | 1.1 | 0.8 | 0.9 | 0.4 | 16.5 | 60.0*
CCCCNC(=O)Oc1cc(CCl)on1 | 1.1 | 0.3 | 1 | 1.1 | 70.3* | -6.1
NC(=O)CSc1nc(-c2ccccc2)nc2c1CCCC2 | 0.9 | 0.9 | 0.9 | 1 | 9.2 | -1.5
Brc1ccc2nc(-c3c[nH]c4ccccc34)cn2c1 | 1.2 | 0.8 | 1.1 | 0.4 | 17.3 | 58.2*
C=CCn1c(SCC(=O)Nc2nnc(CC)s2)nnc1-c1ccncc1 | 0.9 | 0.9 | 0.9 | 1 | 12.8 | -0.1
O=C(Nc1ccncc1)c1ccc2c(c1)OCCO2 | 0.9 | 0.9 | 0.9 | 0.8 | 5.3 | 24.5
SMILES | PMI act | Diaph act CS | PMI act satM6P | FLuc act counter | Diaph inh CS | FLuc inhib CS
Cc1ccc(-c2nc3ccccc3n2C)o1 | 0.9 | 1 | 1 | 0.3 | 4.7 | 67.5*
Cc1ccc(NC(=S)Nc2cccc3cnccc23)cc1 | 0.2 | 0.5 | 0.3 | 1 | 49.2 | 4.1
O=C(c1ccccc1)c1nnc(-c2ccccc2F)o1 | 0.9 | 0.8 | 0.9 | 0.2 | 16.2 | 77.7*
Cc1ccc(C(=O)Nc2nnc(C)s2)cc1 | 1.2 | 0.9 | 1.2 | 0.4 | 5.5 | 58.5*
COc1cccc(/C=N/Nc2nccnc2Cl)c1O | 0.9 | 0.6 | 1.3 | 0.2 | 39.1 | 83.8*
Cc1cccc(NC(=O)N2CCN(Cc3ccc4c(c3)OCO4)CC2)c1C | 1 | 1.1 | 0.9 | 1 | -5.4 | 1.7
S=c1[nH]nc(-c2ccc3ccccc3n2)n1-c1cc(Cl)cc(Cl)c1 | 1 | 0.9 | 1.2 | 0.3 | 6.4 | 69.6*
Cc1ccc(-n2c(O)c(C=NC3CCS(=O)(=O)C3)c3ccccc3c2=O)cc1C (configuration not stated) | 0.8 | 0.8 | 0.9 | 1 | 24.7 | -2.4
Oc1ccc(COCc2ccccc2)c2cccnc12 | 0.5 | 0.6 | 0.5 | 0.9 | 40.3 | 13.1
CSc1nc(-c2ccccc2)nc(NC(=O)c2ccccc2)c1C(C)=O | 1 | 0.9 | 1 | 1.1 | 6.2 | -7.1
COc1ccccc1C/C(N)=N/OC(=O)c1ccc2c(c1)OCO2 | 1 | 1 | 0.9 | 1 | 4.8 | 4.3
CC(C)c1cc(=O)n2[nH]c(N)nc2n1 | 0.8 | 1.1 | 0.9 | 1.1 | -9.7 | -5.0
Cc1cccc(OCC(O)CN2CC3(C)CC2CC(C)(C)C3)c1 (configuration not stated) | 1.1 | 0.9 | 1.1 | 1.1 | 11.0 | -6.2
COc1ccc(CCNC(=O)C2CCCN(c3ncccn3)C2)cc1 (configuration not stated) | 1.1 | 1 | 1.1 | 1.1 | 3.2 | -5.9
COc1ccc(/C=N/N2C(=O)c3ccccc3C2=O)cc1 | 1 | 0.9 | 0.9 | 0.3 | 8.7 | 74.0*
O=C(Nc1ccc2c(c1)CCC2)c1ccccc1 | 0.9 | 0.9 | 1 | 0.4 | 10.0 | 62.2*
COc1ccc2cc(/C=C3\SC(=S)NC3=O)c(N3CCOCC3)nc2c1 | 1 | 0.4 | 1.1 | 1.1 | 58.3* | -6.1
COc1ccc(C=C2C(=O)c3ccccc3C2=O)cc1O | 0.8 | 0.6 | 0.4 | 0.4 | 36.7 | 61.7*
Clc1cccc(Cl)c1CNc1ccc(N2CCCC2)cc1 | 0.1 | 0.2 | 0.2 | 1 | 76.5* | 2.2
CCn1c(SCC(=O)NNC(=O)c2ccco2)nnc1-c1ccco1 | 1.1 | 1 | 1 | 1 | 3.1 | -3.2
CCSc1cc(C2C(C#N)=C(N)OC(C)=C2C(=O)OC)c(C)o1 (configuration not stated) | 1.5 | 0.9 | 2* | 1 | 5.2 | 0.1
O=C(Nc1nc(-c2nc3ccccc3s2)cs1)c1ccco1 | 1.2 | 1.2 | 1.2 | 1 | -20.8 | 2.5
